Reference: ChEMBL document CHEMBL4376902, “CN128: A New Orally Active Hydroxypyridinone Iron Chelator” (J Med Chem, 2020)

Key:
Cytochrome P450 3A5 = Cytochrome P450 3A5 (Homo sapiens, UniProt P20815); experiment: Inhibition of CYP3A5 in human liver microsomes; type: ADME
[1] = Toxicity in Sprague-Dawley rat assessed as induction of histopathological changes in thymus. at 25 to 116 mg/kg, po dosed daily for 4 weeks during chronic 4 week toxicity test; type: organism-based; conditions: in vivo, 672 h
[2] = Acid dissociation constant, pKa1 of the compound over pH 1.8 to 11.0 by spectrophotometric titration method; type: physicochemical
How it was run: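 Automated spectrophotometric titration with 0.1 M KOH in 0.1 pH-unit steps. Reading accepted as stable when drift was <0.01 pH unit after a 1.5 min incubation. 10 mm path length cuvette. Spectra fitted by computer to obtain the pKa values.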

[3] = Ratio of drug level in adrenal gland to plasma in rat at 150 umol/kg, po measured within 10 mins by LC-MS/MS analysis; type: ADME, organism-based; conditions: adrenal gland and plasma
How it was run: (§1)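 SD rats (half male, half female, n = 6 per group) given a single oral 150 μmol/kg dose. Killed at 10 min, 30 min, 2 h or 6 h; tissues washed in saline, weighed and homogenised in acetonitrile/water 1:9 (125 mg/mL). Tissue levels compared with plasma.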

[4] = Cmax in Sprague-Dawley rat at 600 umol/kg, po measured up to 1440 mins by LC/MS/MS analysis; type: ADME, organism-based; parameters: dose 600 umol/kg, route oral; conditions: in vivo
Mus musculus [5] = experiment: Toxicity in mouse assessed as reduction in erythrocyte population at 200 mg/kg, po dosed once daily for 2 months as 5 days per week schedule; conditions: in vivo, 120 h
[6] = Drug metabolism in rat bile assessed as (2S,3S,4S,5R,6R)-3,4,5-trihydroxy-6-[(2R)-2-(3-hydroxy-2-methyl-4-oxo-1-pyridyl)-3-phenylpropoxy]tetrahydropyran-2-carboxylic acid/(2S,3S,4S,5R,6S)-6-[[1-[(1R)-1-benzyl-2-hydroxyethyl]-2-methyl-4-oxo-3-pyridyl]oxy]-3,4,5-trihydroxy-tetrahydropyran-2-carboxylic acid ratio formation at 150 umol/kg, po measured over 8 hrs by LC/TOF/MS/MS analysis; type: ADME, organism-based; conditions: in vivo
How it was run: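 Bile collected from rats after an oral dose of 150 μmol/kg. Metabolites characterised by β-glucuronidase hydrolysis and LC-TOFMS/MS. M2/M1 ratio followed over 8 h.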

Mus musculus [7] = experiment: Toxicity in mouse assessed as reduction in total white cell counts at 200 mg/kg, po dosed once daily for 2 months as 5 days per week schedule; conditions: in vivo, 120 h
[8] = Drug level in rat stomach at 150 umol/kg, po measured measured up to 6 hrs by LC-MS/MS analysis; type: ADME, organism-based; conditions: in vivo
How it was run: (§2)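 Single oral dose of 150 μmol/kg to SD rats, half male and half female, n=6 per group. Rats decapitated at 10 min, 30 min, 2 h and 6 h. Tissues dissected, saline-washed, weighed and homogenised in acetonitrile/water 1:9 (125 mg/mL). Drug level measured against plasma; mean ± SE.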

Mus musculus [9] = experiment: Toxicity in mouse assessed as effect on platelet population at 200 mg/kg, po dosed once daily for 2 months as 5 days per week schedule; conditions: in vivo, 120 h
[10] = Apparent clearance in Sprague-Dawley rat at 75 umol/kg, po measured up to 1440 mins by LC/MS/MS analysis; type: ADME, organism-based; conditions: in vivo, read-out: CL(app) (converted)
Mus musculus [11] = experiment: Toxicity in mouse assessed as increase in reticulocyte population at 200 mg/kg, po dosed once daily for 2 months as 5 days per week schedule; conditions: in vivo, 120 h
[12] = Binding affinity to Mg2+ ion assessed as pM value by spectrophotometric titration method
[13] = Toxicity in Sprague-Dawley rat assessed as induction of histopathological changes in bone marrow at 25 to 116 mg/kg, po dosed daily for 4 weeks and measured after additional 4 weeks period in absence of drug; type: organism-based; conditions: in vivo, 672 h
[14] = Ratio of drug level in intestine to plasma in rat at 150 umol/kg, po measured within 10 mins by LC-MS/MS analysis; type: ADME, organism-based; conditions: intestine and plasma; how it was run: as §1
[15] = Drug level in rat adrenal gland at 150 umol/kg, po measured measured up to 6 hrs by LC-MS/MS analysis; type: ADME, organism-based; conditions: in vivo; how it was run: as §2
[16] = Binding affinity to Co2+ ion assessed as affinity constant by spectrophotometric titration method
[17] = Ratio of drug level in kidney to plasma in rat at 150 umol/kg, po measured within 10 mins by LC-MS/MS analysis; type: ADME, organism-based; conditions: kidney and plasma; how it was run: as §1
[18] = Cmax in Sprague-Dawley rat at 300 umol/kg, po measured up to 1440 mins by LC/MS/MS analysis; type: ADME, organism-based; parameters: dose 300 umol/kg, route oral; conditions: in vivo
[19] = Binding affinity to Mg2+ ion assessed as affinity constant by spectrophotometric titration method
Cytochrome P450 2D6 = Cytochrome P450 2D6 (Homo sapiens, UniProt P10635); experiment: Inhibition of CYP2D6 in human liver microsomes; type: ADME
[20] = Apparent clearance in Sprague-Dawley rat at 600 umol/kg, po measured up to 1440 mins by LC/MS/MS analysis; type: ADME, organism-based; conditions: in vivo, read-out: CL(app) (converted)
[21] = Toxicity in Sprague-Dawley rat assessed as induction of histopathological changes in thymus at 25 to 116 mg/kg, po dosed daily for 4 weeks and measured after additional 4 weeks period in absence of drug; type: organism-based; conditions: in vivo, 672 h
Cytochrome P450 2C9 = Cytochrome P450 2C9 (Homo sapiens, UniProt P11712); experiment: Inhibition of CYP2C9 in human liver microsomes; type: ADME
[22] = Binding affinity to Co2+ ion assessed as pM value by spectrophotometric titration method
Mus musculus [23] = experiment: Toxicity in mouse assessed as reduction in monocytes counts at 200 mg/kg, po dosed once daily for 2 months as 5 days per week schedule; conditions: in vivo, 120 h
Cytochrome P450 1A2 = target: T1, Cytochrome P450 1A2 (Homo sapiens, UniProt P05177); experiment: Inhibition of CYP1A2 in human liver microsomes; type: ADME
T1 sequence (P05177 whole entry): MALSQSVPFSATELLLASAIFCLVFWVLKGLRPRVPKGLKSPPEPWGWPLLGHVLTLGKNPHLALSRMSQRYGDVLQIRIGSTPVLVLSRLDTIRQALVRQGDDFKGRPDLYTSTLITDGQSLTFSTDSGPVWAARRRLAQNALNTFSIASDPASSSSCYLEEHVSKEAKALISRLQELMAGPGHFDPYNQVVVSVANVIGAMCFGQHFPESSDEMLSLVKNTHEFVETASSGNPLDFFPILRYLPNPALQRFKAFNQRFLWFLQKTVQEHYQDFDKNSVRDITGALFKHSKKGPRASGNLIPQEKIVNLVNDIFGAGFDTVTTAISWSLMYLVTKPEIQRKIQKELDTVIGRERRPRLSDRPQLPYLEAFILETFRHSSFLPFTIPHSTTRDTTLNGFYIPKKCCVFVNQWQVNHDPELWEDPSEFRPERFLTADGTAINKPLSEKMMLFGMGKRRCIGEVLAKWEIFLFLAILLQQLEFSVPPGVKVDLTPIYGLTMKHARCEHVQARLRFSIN

[24] = AUC (0 to infinity) in Sprague-Dawley rat at 300 umol/kg, po measured up to 1440 mins by LC/MS/MS analysis; type: ADME, organism-based; parameters: dose 300 umol/kg, time infinity, route oral; conditions: in vivo, 24 h

Chain of Cytochrome P450 2D6 (P10635 whole entry): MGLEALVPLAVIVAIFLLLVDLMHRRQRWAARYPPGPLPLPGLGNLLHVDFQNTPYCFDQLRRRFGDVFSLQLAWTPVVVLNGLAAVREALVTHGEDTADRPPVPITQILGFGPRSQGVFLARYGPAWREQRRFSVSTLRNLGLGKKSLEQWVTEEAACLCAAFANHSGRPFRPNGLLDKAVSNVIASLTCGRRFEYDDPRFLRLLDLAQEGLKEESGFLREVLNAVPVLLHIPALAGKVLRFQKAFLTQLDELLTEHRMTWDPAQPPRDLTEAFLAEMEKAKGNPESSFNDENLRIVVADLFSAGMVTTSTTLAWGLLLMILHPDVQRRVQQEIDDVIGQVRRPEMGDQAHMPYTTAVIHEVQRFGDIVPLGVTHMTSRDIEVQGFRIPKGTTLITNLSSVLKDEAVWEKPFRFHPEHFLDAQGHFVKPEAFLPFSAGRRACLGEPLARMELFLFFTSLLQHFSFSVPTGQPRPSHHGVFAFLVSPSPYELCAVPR
Chain of Cytochrome P450 3A5 (P20815 whole entry): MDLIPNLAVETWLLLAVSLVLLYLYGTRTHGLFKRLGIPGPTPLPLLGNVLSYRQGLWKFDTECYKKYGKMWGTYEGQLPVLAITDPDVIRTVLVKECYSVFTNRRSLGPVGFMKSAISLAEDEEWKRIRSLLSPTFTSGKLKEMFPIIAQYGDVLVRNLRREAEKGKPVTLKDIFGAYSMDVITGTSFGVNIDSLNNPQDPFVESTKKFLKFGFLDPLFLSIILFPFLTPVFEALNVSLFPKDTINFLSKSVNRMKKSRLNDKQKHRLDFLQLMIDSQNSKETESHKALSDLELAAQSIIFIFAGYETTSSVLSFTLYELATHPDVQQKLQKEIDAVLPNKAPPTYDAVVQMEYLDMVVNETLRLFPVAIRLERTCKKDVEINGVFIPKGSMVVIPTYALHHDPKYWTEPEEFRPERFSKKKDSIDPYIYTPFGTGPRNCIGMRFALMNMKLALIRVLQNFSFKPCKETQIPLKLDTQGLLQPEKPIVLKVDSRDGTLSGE
Chain of Cytochrome P450 2C9 (P11712 whole entry): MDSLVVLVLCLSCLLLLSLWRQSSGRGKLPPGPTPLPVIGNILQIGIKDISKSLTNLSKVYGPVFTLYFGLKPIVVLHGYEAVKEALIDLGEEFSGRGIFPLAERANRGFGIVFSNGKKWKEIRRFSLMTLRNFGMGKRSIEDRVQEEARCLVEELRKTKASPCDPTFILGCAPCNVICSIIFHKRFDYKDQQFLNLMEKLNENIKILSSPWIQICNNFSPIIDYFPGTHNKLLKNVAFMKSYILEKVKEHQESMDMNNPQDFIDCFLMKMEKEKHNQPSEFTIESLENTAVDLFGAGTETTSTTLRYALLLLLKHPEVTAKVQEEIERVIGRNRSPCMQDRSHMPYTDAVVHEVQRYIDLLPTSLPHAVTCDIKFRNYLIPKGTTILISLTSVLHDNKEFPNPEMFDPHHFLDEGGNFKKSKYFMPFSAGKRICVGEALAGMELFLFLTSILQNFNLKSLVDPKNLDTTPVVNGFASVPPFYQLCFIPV

For `Cc1c(O)c(O)cc[n+]1[C@@H](CO)Cc1ccccc1.[Cl-]`, the IC50 (Cytochrome P450 3A5) was over 200 µM, the Activity [1] was “Toxic” and the pKa [2] was 3.26. For the same compound, the Kp at 10 min [3] was 3.3 to 8.8, the Cmax [4] was 70 µg/mL and the Activity (Mus musculus [5]) was “Non-Toxic”. For the same compound, the Ratio [6] was 2.3 to 6.9, the Activity (Mus musculus [7]) was “Non-Toxic” and the Drug uptake [8] was “Not Active”. For the same compound, the Activity (Mus musculus [9]) was “Non-Toxic”, the CL/F [10] was 21.2 mL/min/kg and the Activity (Mus musculus [11]) was “Non-Toxic”. For the same compound, the pM [12] was 7.59, the Activity [13] was “Non-Toxic” and the Kp at 10 min [14] was 3.3 to 8.8. The Drug uptake [15] was “Not Active”, the log K [16] was 6.6 and the Kp at 10 min [17] was 3.3 to 8.8. For the same compound, the Cmax [18] was 41.9 µg/mL, the log K [19] was 9.12 and the IC50 (Cytochrome P450 2D6) was over 200 µM. The CL/F [20] was 15.2 mL/min/kg, the Activity [21] was “Non-Toxic” and the IC50 (Cytochrome P450 2C9) was over 200 µM. The pM [22] was 6.17, the Activity (Mus musculus [23]) was “Non-Toxic” and the IC50 (Cytochrome P450 1A2) was over 200 µM. For the same compound, the AUC [24] was 89800 ng·h/mL.
